# Measurements as given in ChEMBL document CHEMBL4673221, “Furanoflavones pongapin and lanceolatin B blocks the cell cycle and induce senescence in CYP1A1-overexpressing breast cancer cells” (Bioorg Med Chem, 2018).
# Calls of active or inactive are those of the source. The rule behind the calls is not given here.
# Columns and labels:
# [1] = target: T1, CYP1A1 (Homo sapiens, UniProt P04798); experiment: Inhibition of human CYP1A1 expressed in sacchrosomes at 10 uM using 7-ethoxyresorufin as substrate by fluorescence based assay relative to control; details: sacchrosomes expressing human CYP1A1, probe 7-ethoxyresorufin
# T1 sequence (P04798 whole entry): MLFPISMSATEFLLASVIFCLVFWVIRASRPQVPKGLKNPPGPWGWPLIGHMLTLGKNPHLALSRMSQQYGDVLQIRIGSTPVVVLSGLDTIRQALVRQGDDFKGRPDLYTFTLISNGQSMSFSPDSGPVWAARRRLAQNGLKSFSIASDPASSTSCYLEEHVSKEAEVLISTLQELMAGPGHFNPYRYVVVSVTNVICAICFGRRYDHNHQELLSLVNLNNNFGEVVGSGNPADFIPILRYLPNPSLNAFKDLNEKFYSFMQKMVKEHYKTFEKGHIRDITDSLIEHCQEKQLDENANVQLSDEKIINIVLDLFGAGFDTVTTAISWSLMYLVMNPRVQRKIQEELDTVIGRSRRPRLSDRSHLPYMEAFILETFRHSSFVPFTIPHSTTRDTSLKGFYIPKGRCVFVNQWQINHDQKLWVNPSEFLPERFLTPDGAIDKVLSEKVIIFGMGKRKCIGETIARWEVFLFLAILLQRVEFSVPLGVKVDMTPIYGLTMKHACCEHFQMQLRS
# Procedure, shortened: (§1)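 Enzymes were microsomal preparations isolated from recombinant baker's yeast (Sacchrosomes). Compounds were screened at 10 μM for percent inhibition, and IC50 values were also determined. Values are mean ± SD of three independent experiments. Alpha-naphthoflavone served as the positive control.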
# [2] = test system: MCF7; experiment: Antiproliferative activity against human MCF-7 cells overexpressing CYP1A1 assessed as reduction in cell viability; type: functional, cell-based
# Procedure, shortened: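 MCF-7 cells transfected with pcDNA3.1/CYP1A1 and selected in G418 (1 mg/mL, then […]) to give the stable MCF7-1A1 line. CYP1A1 expression was confirmed by Western blot and 7-ethoxyresorufin enzyme assay. The line was subcloned repeatedly. The reported value is the EC50 for inhibition of proliferation.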
# [3] = test system: MCF7; experiment: Cell cycle arrest in human MCF-7 cells over expressing CYP1A1 assessed as down regulation of CyclinD1 after 24 hrs by western blotting assay; type: functional, cell-based
# Procedure, shortened: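 Cyclin D1 was detected by Western blot, with β-tubulin as loading control. Untreated cells served as control.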
# [4] = test system: MCF7; experiment: Induction of cell cycle arrest in human MCF7 over expressing CYP1A cells assessed as accumulation at G0/G1 phase incubated for 24 hrs by PI staining based flow cytometric analysis (Rvb =54.3 %); type: functional
# [5] = test system: MCF7; experiment: Induction of cell cycle arrest in human MCF7 over expressing CYP1A cells assessed as accumulation at G2/M phase incubated for 24 hrs by PI staining based flow cytometric analysis (reference value: 22.6%); type: functional
# [6] = test system: MCF7; experiment: Induction of cell cycle arrest in human MCF7 over expressing CYP1A cells assessed as accumulation at S phase incubated for 24 hrs by PI staining based flow cytometric analysis (reference value: 20.1%); type: functional
# [7] = target: T2, Cytochrome P450 1A1 (Homo sapiens, UniProt P04798); experiment: Inhibition of human CYP1A1 expressed in sacchrosomes using 7-ethoxyresorufin as substrate by fluorescence based assay; procedure, shortened: as §1
# T2 sequence (P04798 whole entry): T1 sequence (P04798 whole entry)
# [8] = target: T3, Cytochrome P450 1B1 (Homo sapiens, UniProt Q16678); experiment: Inhibition of human CYP1B1 expressed in sacchrosomes using 7-ethoxyresorufin as substrate by fluorescence based assay; type: ADME; procedure, shortened: as §1
# T3 sequence (Q16678 whole entry): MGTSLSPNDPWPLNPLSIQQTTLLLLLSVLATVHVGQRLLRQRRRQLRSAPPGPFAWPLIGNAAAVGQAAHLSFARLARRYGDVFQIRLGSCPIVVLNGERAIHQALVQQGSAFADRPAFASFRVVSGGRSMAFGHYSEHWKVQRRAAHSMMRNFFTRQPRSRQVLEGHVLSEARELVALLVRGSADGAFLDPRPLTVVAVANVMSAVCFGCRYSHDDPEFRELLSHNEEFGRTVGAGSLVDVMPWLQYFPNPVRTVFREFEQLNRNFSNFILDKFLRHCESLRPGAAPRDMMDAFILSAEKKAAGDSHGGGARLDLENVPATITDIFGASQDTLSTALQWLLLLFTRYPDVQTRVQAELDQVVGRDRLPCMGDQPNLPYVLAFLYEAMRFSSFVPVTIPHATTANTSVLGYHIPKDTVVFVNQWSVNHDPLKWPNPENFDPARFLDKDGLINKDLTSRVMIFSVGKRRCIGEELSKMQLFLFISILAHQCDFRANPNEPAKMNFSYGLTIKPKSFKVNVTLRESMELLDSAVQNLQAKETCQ
# [9] = target: T3, Cytochrome P450 1B1; experiment: Inhibition of human CYP1B1 expressed in human HEK293 cells using 7-ethoxyresorufin as substrate preincubated for 30 mins followed by substrate additon and measured after 60 mins by fluorescence based assay; type: ADME, cell-based
# Procedure, shortened: (§2)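 The assay used live recombinant human HEK293 cells grown in suspension, each cell line expressing a single CYP (CYP1A1 or CYP1B1). Percent inhibition was read at 10 μM, and IC50 values were determined. Values are mean ± SD of three independent experiments. Alpha-naphthoflavone served as the reference inhibitor.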
# [10] = target: T2, Cytochrome P450 1A1; experiment: Inhibition of human CYP1A1 expressed in human HEK293 cells using 7-ethoxyresorufin as substrate preincubated for 30 mins followed by substrate additon and measured after 60 mins by fluorescence based assay; type: cell-based; procedure, shortened: as §2
# [11] = target: T2, Cytochrome P450 1A1; experiment: Inhibition of human CYP1A1 expressed in HEK293 cells assessed as reduction in CYP1A1 mediated […] induced-toxicity by measuring EC50 at 3 times of IC50 concentration by MTT assay relative to control; type: cell-based; design: scale not given: the % may be the effect or the level left
# Procedure, shortened: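 Adherent HEK293 cells transfected with pcDNA3.1/hCYP1A1 were exposed to B[a]P over 0.05–100 µM, with inhibitor at 3x its IC50 from the suspension HEK293-CYP1A1 assay. The EC50 of B[a]P for cell growth inhibition was derived. Cells transfected with empty plasmid were used for comparison. Values are mean and SD of three independent experiments.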
# [12] = target: T1, CYP1A1; experiment: Inhibition of human CYP1A1 expressed in human HEK293 cells at 10 uM using 7-ethoxyresorufin as substrate preincubated for 30 mins followed by substrate additon and measured after 60 mins by fluorescence based assay relative to control; type: cell-based; details: HEK293 cells expressing human CYP1A1, probe 7-ethoxyresorufin, time 90 min; procedure, shortened: as §2
inhibition at 10 µM [1] [%],EC50 [2] [µM],IC50 [7] [µM],IC50 [8] [µM],IC50 [9] [µM],IC50 [10] [µM],"inhibition at 1 h, 10 µM [12] [%]",Compound,Activity [3],Activity [4] [%],Activity [5] [%],Activity [6] [%],Activity [11] [%]
31.6,–,–,–,–,–,–,COc1c(-c2cc(-c3ccccc3)nn2-c2ccccc2[N+](=O)[O-])ccc2occc12,–,–,–,–,–
–,> 20,–,–,–,–,–,O=c1cc(-c2ccccc2)oc2c1ccc1ccccc12 [ALPHA-NAPHTHOFLAVONE],Active,55.4,20.5,24.1,–
–,–,2.4,3.9,4.5,4.4,–,COc1c(C(=O)/C=C(\O)c2ccccc2)ccc2occc12 [PONGAMOL],–,–,–,–,73
–,–,0.28,0.6,1.5,0.48,–,COc1c(C(=O)/C=C(\O)c2ccc3c(c2)OCO3)ccc2occc12 [OVALITENONE],–,–,–,–,–
> 70,–,0.28,> 20,5.7,0.49,> 84,COc1c(-c2cc(-c3ccccc3)n(-c3ccc(C#N)cc3)n2)ccc2occc12,–,–,–,–,91
–,–,0.69,3.8,1.2,0.24,–,O=c1cc(-c2cccc(O)c2)oc2c1ccc1occc12,–,–,–,–,–
–,–,8.2,3.4,6.8,6.4,–,O=c1cc(-c2ccc3c(c2)OCO3)oc2c1ccc1occc12 [PONGAGLABRONE],–,–,–,–,–
> 70,–,6.8,6.2,25.5,8.6,> 84,COc1c(-c2cc(-c3ccccc3)nn2-c2ccc(C#N)cc2)ccc2occc12,–,–,–,–,–

Compound,inhibition at 10 µM [1] [%],EC50 [2] [µM],IC50 [7] [µM],IC50 [8] [µM],IC50 [9] [µM],IC50 [10] [µM],"inhibition at 1 h, 10 µM [12] [%]",Activity [3],Activity [4] [%],Activity [5] [%],Activity [6] [%],Activity [11] [%]
COc1c(-c2ccccc2)oc2c(ccc3occc32)c1=O [KARANJIN],–,–,2.7,4.1,0.03,0.03,–,–,–,–,–,–
